Source: ChEMBL document CHEMBL1121550, “Amino acid and dipeptide derivatives of daunorubicin. 1. Synthesis, physicochemical properties, and lysosomal digestion” (J Med Chem, 1980)

What was measured:
[1] = test system: Nucleic Acid; test: Apparent binding affinity to herring sperm DNA at 25 degree Celsius in PBS buffer with pH 7.4; format: nucleic-acid assay; conditions: Clupeidae
Summary of the method: (§1)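 Spectral titration: drug at 200 µg/mL in PBS pH 7.4 (NaCl 137 mM, KCl 3 mM, Na2HPO4 8 mM, KH2PO4 1.5 mM) titrated with 0.05–2.00 mL highly polymerized herring sperm DNA (2.34 mg/mL in 0.9% NaCl), made to 4.0 mL. Free and bound drug estimated from absorbance at 475 nm; Scatchard plot (nx/Df vs nx) yields Ka and nmax.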

[2] = test system: Nucleic Acid; test: Maximal binding (nmax) sites to herring sperm DNA. Estimated from Scatchard plots; format: nucleic-acid assay; conditions: Clupeidae; summary of the method: as §1

For `COc1cccc2c1C(=O)c1c(O)c3c(c(O)c1C2=O)C[C@@](O)(C(C)=O)C[C@@H]3OC1CC(NC(=O)C(CC(C)C)NC(=O)CN)C(O)C(C)O1` (stereo partly drawn), which Ka [1] is on record?
Its Ka is 30000 M⁻¹.

And the Maximal binding [2]?
Its Maximal binding is 0.14.

`COc1cccc2c1C(=O)c1c(O)c3c(c(O)c1C2=O)C[C@@](O)(C(C)=O)C[C@@H]3O[C@H]1C[C@H](NC(=O)[C@H](C)N)[C@H](O)[C@H](C)O1` was tested. Which Ka [1] did it give?
Its Ka is 90000 M⁻¹.

What about the Maximal binding [2] of the same molecule?
Its Maximal binding is 0.19.

Which results are given for `COc1cccc2c1C(=O)c1c(O)c3c(c(O)c1C2=O)C[C@@](O)(C(C)=O)C[C@@H]3O[C@H]1C[C@H](N)[C@H](O)[C@H](C)O1`?
Ka [1]: 310000 M⁻¹; Maximal binding [2]: 0.16

`CCC(C)C(N)C(=O)NC1CC(O[C@H]2C[C@](O)(C(C)=O)Cc3c(O)c4c(c(O)c32)C(=O)c2c(OC)cccc2C4=O)OC(C)C1O` (stereo partly drawn) was tested. Which Ka [1] did it give?
The Ka was 110000 M⁻¹.

And the Maximal binding [2]?
Its Maximal binding is 0.19.

`COc1cccc2c1C(=O)c1c(O)c3c(c(O)c1C2=O)C[C@@](O)(C(C)=O)C[C@@H]3OC1CC(NC(=O)C(N)C(C)C)C(O)C(C)O1` (stereo partly drawn) was tested. Which Ka [1] did it give?
The Ka was 110000 M⁻¹.

What about the Maximal binding [2] of the same molecule?
The Maximal binding was 0.18.

With `COc1cccc2c1C(=O)c1c(O)c3c(c(O)c1C2=O)C[C@@](O)(C(C)=O)C[C@@H]3OC1CC(NC(=O)CN)C(O)C(C)O1` (stereo partly drawn) as the molecule, how does the Ka [1] read?
The Ka was 130000 M⁻¹.

And the Maximal binding [2]?
Its Maximal binding is 0.16.

What does the source list for `COc1cccc2c1C(=O)c1c(O)c3c(c(O)c1C2=O)C[C@@](O)(C(C)=O)C[C@@H]3OC1CC(NC(=O)C(N)CC(C)C)C(O)C(C)O1` (stereo partly drawn)?
Ka [1]: 130000 M⁻¹; Maximal binding [2]: 0.2

Which Ka [1] does the source give for `COc1cccc2c1C(=O)c1c(O)c3c(c(O)c1C2=O)C[C@@](O)(C(C)=O)C[C@@H]3O[C@H]1C[C@H](NC(=O)[C@H](CC(C)C)NC(=O)[C@H](C)N)[C@H](O)[C@H](C)O1` here?
The Ka was 20000 M⁻¹.

And the Maximal binding [2]?
The Maximal binding was 0.17.

For `COc1cccc2c1C(=O)c1c(O)c3c(c(O)c1C2=O)C[C@@](O)(C(C)=O)C[C@@H]3O[C@H]1C[C@H](NC(=O)[C@H](C)NC(=O)[C@@H](N)CC(C)C)[C@H](O)[C@H](C)O1`, which Ka [1] is on record?
Its Ka is 40000 M⁻¹.

What about the Maximal binding [2] of the same molecule?
The Maximal binding was 0.12.
